# In ChEMBL document CHEMBL4680175, “Sulfonamide-based ring-fused analogues for CAN508 as novel carbonic anhydrase inhibitors endowed with antitumor activity: Design, synthesis, and in vitro biological evaluation” (Eur J Med Chem, 2020):
# Activity calls are given as the source filed them. No cut-off for these calls is given here.
# Experiments:
# SW-620 = assay: Antitumor activity against human SW620 cells assessed as cell growth inhibition at 10 uM incubated for 48 hrs by sulforhodamine B assay; type: functional; settings: read-out: GI
# Method in brief: (§1)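 NCI one-dose screen: 57-cell-line panel exposed at 10 μM for 48 h, Drug Evaluation Branch protocol. Growth and viability read by sulforhodamine B; data given as percent growth inhibition from the mean-graph of percent growth of treated cells.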
# SK-OV-3 = assay: Antitumor activity against human SK-OV-3 cells assessed as cell growth inhibition at 10 uM incubated for 48 hrs by sulforhodamine B assay; type: functional; settings: read-out: GI
# Method in brief: (§2)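 NCI Drug Evaluation Branch protocol: primary single-dose screen at 10 μM across a 57-line human cancer panel. Drug exposure is 48 h. Cell growth and viability are read by sulforhodamine B assay. Data are given as a mean graph of percent growth of treated cells and reported as percentage growth inhibition (GI%).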
# OVCAR-5 = assay: Antitumor activity against human OVCAR-5 cells assessed as cell growth inhibition at 10 uM incubated for 48 hrs by sulforhodamine B assay; type: functional; settings: read-out: GI; method in brief: as §2
# 786-0 = assay: Antitumor activity against human 786-0 cells assessed as cell growth inhibition at 10 uM incubated for 48 hrs by sulforhodamine B assay; type: functional; settings: read-out: GI; method in brief: as §2
# OVCAR-4 = assay: Antitumor activity against human OVCAR-4 cells assessed as cell growth inhibition at 10 uM incubated for 48 hrs by sulforhodamine B assay; type: functional; settings: read-out: GI; method in brief: as §2
# M14 = assay: Antitumor activity against human M14 cells assessed as cell growth inhibition at 10 uM incubated for 48 hrs by sulforhodamine B assay; type: functional; settings: read-out: GI; method in brief: as §2
# A498 = assay: Antitumor activity against human A498 cells assessed as cell growth inhibition at 10 uM incubated for 48 hrs by sulforhodamine B assay; type: functional; settings: read-out: GI; method in brief: as §2
# MDA-MB-435 = assay: Antitumor activity against human MDA-MB-435 cells assessed as cell growth inhibition at 10 uM incubated for 48 hrs by sulforhodamine B assay; type: functional; settings: read-out: GI; method in brief: as §2
# HT-29 = assay: Antitumor activity against human HT-29 cells assessed as cell growth inhibition at 10 uM incubated for 48 hrs by sulforhodamine B assay; type: functional; settings: read-out: GI; method in brief: as §2
# TK-10 = assay: Antitumor activity against human TK-10 cells assessed as cell growth inhibition at 10 uM incubated for 48 hrs by sulforhodamine B assay; type: functional; settings: read-out: GI; method in brief: as §1
# EKVX = assay: Antitumor activity against human EKVX cells assessed as cell growth inhibition at 10 uM incubated for 48 hrs by sulforhodamine B assay; type: functional; settings: read-out: GI; method in brief: as §2
# HL-60(TB) = assay: Antitumor activity against human HL-60(TB) cells assessed as cell growth inhibition at 10 uM incubated for 48 hrs by sulforhodamine B assay; type: functional; settings: read-out: GI
# Method in brief: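 Single-dose NCI-60-type screen of 57 human cancer cell lines at 10 μM under the NCI Drug Evaluation Branch protocol. Drugs exposed for 48 h; growth and viability read by sulforhodamine B assay. Data given as mean-graph percent growth of treated cells, expressed as percent growth inhibition.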
# UACC-62 = assay: Antitumor activity against human UACC-62 cells assessed as cell growth inhibition at 10 uM incubated for 48 hrs by sulforhodamine B assay; type: functional; settings: read-out: GI; method in brief: as §1
# UACC-257 = assay: Antitumor activity against human UACC-257 cells assessed as cell growth inhibition at 10 uM incubated for 48 hrs by sulforhodamine B assay; type: functional; settings: read-out: GI; method in brief: as §1
# RXF 393 = assay: Antitumor activity against human RXF 393 cells assessed as cell growth inhibition at 10 uM incubated for 48 hrs by sulforhodamine B assay; type: functional; settings: read-out: GI; method in brief: as §2
# ACHN = assay: Antitumor activity against human ACHN cells assessed as cell growth inhibition at 10 uM incubated for 48 hrs by sulforhodamine B assay; type: functional; settings: read-out: GI; method in brief: as §2
# A549 = assay: Antitumor activity against human A549/ATCC cells assessed as cell growth inhibition at 10 uM incubated for 48 hrs by sulforhodamine B assay; type: functional; settings: read-out: GI; method in brief: as §2
# HCT-15 = assay: Antitumor activity against human HCT15 cells assessed as cell growth inhibition at 10 uM incubated for 48 hrs by sulforhodamine B assay; type: functional; settings: read-out: GI; method in brief: as §2
# CDK9/cyclin T1 = CDK9/cyclin T1 (Homo sapiens, UniProt P50750); assay: Inhibition of human full-length N-terminal GST/His6-tagged CDK9 (1 to 372 residues)/His6-tagged Cyclin-T1 (1 to 726 residues) expressed in sf9 cells using (YSPTSPS)2KK peptide as substrate in presence of [gamma33P]ATP
# Chain of CDK9/cyclin T1 (O60563 whole entry, the tested form may be a part): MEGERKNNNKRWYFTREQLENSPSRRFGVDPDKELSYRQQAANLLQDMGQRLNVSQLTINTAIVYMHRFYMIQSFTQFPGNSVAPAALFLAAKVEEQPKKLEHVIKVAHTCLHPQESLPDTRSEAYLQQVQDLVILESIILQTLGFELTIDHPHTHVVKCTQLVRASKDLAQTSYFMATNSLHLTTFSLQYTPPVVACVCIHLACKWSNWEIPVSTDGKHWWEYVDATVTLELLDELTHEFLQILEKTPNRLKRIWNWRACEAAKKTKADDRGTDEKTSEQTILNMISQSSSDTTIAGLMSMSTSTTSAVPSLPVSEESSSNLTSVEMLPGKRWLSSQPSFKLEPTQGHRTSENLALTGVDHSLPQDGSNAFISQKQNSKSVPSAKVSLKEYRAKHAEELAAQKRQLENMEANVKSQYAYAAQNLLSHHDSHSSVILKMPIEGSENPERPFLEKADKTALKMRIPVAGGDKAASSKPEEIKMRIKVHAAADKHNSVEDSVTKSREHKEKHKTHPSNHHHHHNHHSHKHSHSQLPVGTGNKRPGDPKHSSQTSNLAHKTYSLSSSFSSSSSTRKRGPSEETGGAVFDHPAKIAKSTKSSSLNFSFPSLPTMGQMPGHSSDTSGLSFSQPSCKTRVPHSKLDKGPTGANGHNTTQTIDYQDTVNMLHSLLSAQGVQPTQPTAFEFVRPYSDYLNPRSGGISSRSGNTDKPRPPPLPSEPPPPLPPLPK
# Chain of CDK9/cyclin T1 (P50750 whole entry, the tested form may be a part): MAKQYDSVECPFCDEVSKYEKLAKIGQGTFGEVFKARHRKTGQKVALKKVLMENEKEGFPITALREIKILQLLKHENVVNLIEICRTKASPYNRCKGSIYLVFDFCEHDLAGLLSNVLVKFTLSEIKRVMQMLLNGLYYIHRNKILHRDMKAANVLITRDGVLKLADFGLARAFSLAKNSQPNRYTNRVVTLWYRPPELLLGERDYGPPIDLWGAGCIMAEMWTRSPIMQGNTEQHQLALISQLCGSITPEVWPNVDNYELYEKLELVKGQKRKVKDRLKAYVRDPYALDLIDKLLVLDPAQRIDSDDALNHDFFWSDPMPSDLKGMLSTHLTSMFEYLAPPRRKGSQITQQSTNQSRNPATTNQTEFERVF
# HCC 2998 = assay: Antitumor activity against human HCC2998 cells assessed as cell growth inhibition at 10 uM incubated for 48 hrs by sulforhodamine B assay; type: functional; settings: read-out: GI; method in brief: as §2
# SF-295 = assay: Antitumor activity against human SF295 cells assessed as cell growth inhibition at 10 uM incubated for 48 hrs by sulforhodamine B assay; type: functional; settings: read-out: GI; method in brief: as §2
# NCI-H23 = assay: Antitumor activity against human NCI-H23 cells assessed as cell growth inhibition at 10 uM incubated for 48 hrs by sulforhodamine B assay; type: functional; settings: read-out: GI; method in brief: as §2
# SR = assay: Antitumor activity against human SR cells assessed as cell growth inhibition at 10 uM incubated for 48 hrs by sulforhodamine B assay; type: functional; settings: read-out: GI; method in brief: as §1
# SF-268 = assay: Antitumor activity against human SF268 cells assessed as cell growth inhibition at 10 uM incubated for 48 hrs by sulforhodamine B assay; type: functional; settings: read-out: GI; method in brief: as §2
# SK-MEL-28 = assay: Antitumor activity against human SK-MEL-28 cells assessed as cell growth inhibition at 10 uM incubated for 48 hrs by sulforhodamine B assay; type: functional; settings: read-out: GI; method in brief: as §2
# HOP-92 = assay: Antitumor activity against human HOP92 cells assessed as cell growth inhibition at 10 uM incubated for 48 hrs by sulforhodamine B assay; type: functional; settings: read-out: GI; method in brief: as §2
# SNB-19 = assay: Antitumor activity against human SNB-19 cells assessed as cell growth inhibition at 10 uM incubated for 48 hrs by sulforhodamine B assay; type: functional; settings: read-out: GI; method in brief: as §2
# COLO 205 = assay: Antitumor activity against human COLO205 cells assessed as cell growth inhibition at 10 uM incubated for 48 hrs by sulforhodamine B assay; type: functional; settings: read-out: GI; method in brief: as §2
# MCF7 [1] = assay: Induction of apoptosis in human MCF7 cells assessed as fold increase in apoptotic cells by Annexin V-FITC/propidium iodide staining based flow cytometric analysis relative to control; type: functional
# MCF7 [2] = assay: Antiproliferative activity against human MCF7 cells measured after 48 hrs under normoxic condition by MTT assay; type: functional, cell-based; settings: MCF7, 48 h
# MCF7 [3] = assay: Induction of cell cycle arrest in human MCF7 cells assessed as accumulation at G2/M phase at IC50 concentration incubated for 24 hrs by PI/RNase staining based flow cytometric analysis; type: functional
# Method in brief: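 Cells were washed in ice-cold PBS, fixed in ice-cold 70% ethanol, treated with 100 µg/mL RNase and stained with 40 µg/mL PI. DNA content was read by flow cytometry, with sub-G1 compared against control.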
# MCF7 [4] = assay: Induction of apoptosis in human MCF7 cells assessed as early apoptotic cells by Annexin V-FITC/propidium iodide staining based flow cytometric analysis (reference value: 0.47 %); type: functional
# MCF7 [5] = assay: Antiproliferative activity against human MCF7 cells measured after 48 hrs under CoCl2-induced hypoxic condition by MTT assay; type: functional, cell-based; settings: MCF7, 48 h
# MCF7 [6] = assay: Induction of apoptosis in human MCF7 cells assessed as late apoptotic cells by Annexin V-FITC/propidium iodide staining based flow cytometric analysis (reference value: 0.29 %); type: functional
# MDA-MB-468 [7] = assay: Antiproliferative activity against human MDA-MB-468 cells measured after 48 hrs under normoxic condition by MTT assay; type: functional, cell-based; settings: MDA-MB-468, 48 h
# MDA-MB-468 [8] = assay: Antiproliferative activity against human MDA-MB-468 cells measured after 48 hrs under CoCl2-induced hypoxic condition by MTT assay; type: functional, cell-based; settings: MDA-MB-468, 48 h
Structure (SMILES),inhibition of growth at 10 µM (SW-620) [%],inhibition of growth at 10 µM (SK-OV-3) [%],inhibition of growth at 10 µM (OVCAR-5) [%],inhibition of growth at 10 µM (786-0) [%],inhibition of growth at 10 µM (OVCAR-4) [%],inhibition of growth at 10 µM (M14) [%],inhibition of growth at 10 µM (A498) [%],inhibition of growth at 10 µM (MDA-MB-435) [%],inhibition of growth at 10 µM (HT-29) [%],inhibition of growth at 10 µM (TK-10) [%],inhibition of growth at 10 µM (EKVX) [%],inhibition of growth at 10 µM (HL-60(TB)) [%],inhibition of growth at 10 µM (UACC-62) [%],inhibition of growth at 10 µM (UACC-257) [%],inhibition of growth at 10 µM (RXF 393) [%],inhibition of growth at 10 µM (ACHN) [%],inhibition of growth at 10 µM (A549) [%],inhibition of growth at 10 µM (HCT-15) [%],IC50 (CDK9/cyclin T1) [µM],inhibition of growth at 10 µM (HOP-92) [%],also measured
Nc1nn2cc(-c3ccccc3)[nH]c2c1/N=N/c1ccc(S(N)(=O)=O)cc1,74,87,35,72,63,69,92,71,61,52,45,72,69,31,93,91,67,77,> 25,74,inhibition of growth at 10 µM (HCC 2998): 54%; inhibition of growth at 10 µM (SF-295): 52%; inhibition of growth at 10 µM (NCI-H23): 54%; inhibition of growth at 10 µM (SR): 87%; inhibition of growth at 10 µM (SF-268): 63%; inhibition of growth at 10 µM (SK-MEL-28): 55%; inhibition of growth at 10 µM (SNB-19): 40%; inhibition of growth at 10 µM (COLO 205): 55%
N#Cc1c(-c2ccc(F)cc2)nc2c(/N=N/c3ccc(S(N)(=O)=O)cc3)c(N)nn2c1N,,,,,,,,,,,,,,,59,,,,> 12.5,58,fold change (FC) (MCF7 [1]): 23; IC50 (MCF7 [2]): 2.96 µM; Activity (MCF7 [3]): Active; Activity (MCF7 [4]): 6.58%; IC50 (MCF7 [5]): 7.73 µM; Activity (MCF7 [6]): 10.89%; IC50 (MDA-MB-468 [7]): 5.38 µM; IC50 (MDA-MB-468 [8]): 11.3 µM
Nc1nn2cc(-c3ccc(Br)cc3)[nH]c2c1/N=N/c1ccc(S(N)(=O)=O)cc1,48,82,24,56,43,61,83,46,34,50,21,36,47,21,55,76,51,63,> 12.5,29,inhibition of growth at 10 µM (HCC 2998): 33%; inhibition of growth at 10 µM (NCI-H23): 30%; inhibition of growth at 10 µM (SR): 54%; inhibition of growth at 10 µM (SF-268): 42%; inhibition of growth at 10 µM (SK-MEL-28): 32%; inhibition of growth at 10 µM (SNB-19): 26%; inhibition of growth at 10 µM (COLO 205): 28%
Cc1ccc(-c2cn3nc(N)c(/N=N/c4ccc(S(N)(=O)=O)cc4)c3[nH]2)cc1,60,77,23,60,46,60,87,52,37,53,28,47,44,20,56,79,62,65,> 12.5,35,inhibition of growth at 10 µM (HCC 2998): 40%; inhibition of growth at 10 µM (SF-295): 29%; inhibition of growth at 10 µM (NCI-H23): 34%; inhibition of growth at 10 µM (SR): 63%; inhibition of growth at 10 µM (SF-268): 49%; inhibition of growth at 10 µM (SK-MEL-28): 38%; inhibition of growth at 10 µM (SNB-19): 24%; inhibition of growth at 10 µM (COLO 205): 24%
